{"source": "ChEMBL document CHEMBL3769383", "about": "“Cefsulodin Inspired Potent and Selective Inhibitors of mPTPB, a Virulent Phosphatase from Mycobacterium tuberculosis” (ACS Med Chem Lett, 2015)", "key": {"[1]": {"target": "Tyrosine-protein phosphatase non-receptor type 1 (Homo sapiens) (UniProt P18031)", "sequence (P18031 whole entry)": "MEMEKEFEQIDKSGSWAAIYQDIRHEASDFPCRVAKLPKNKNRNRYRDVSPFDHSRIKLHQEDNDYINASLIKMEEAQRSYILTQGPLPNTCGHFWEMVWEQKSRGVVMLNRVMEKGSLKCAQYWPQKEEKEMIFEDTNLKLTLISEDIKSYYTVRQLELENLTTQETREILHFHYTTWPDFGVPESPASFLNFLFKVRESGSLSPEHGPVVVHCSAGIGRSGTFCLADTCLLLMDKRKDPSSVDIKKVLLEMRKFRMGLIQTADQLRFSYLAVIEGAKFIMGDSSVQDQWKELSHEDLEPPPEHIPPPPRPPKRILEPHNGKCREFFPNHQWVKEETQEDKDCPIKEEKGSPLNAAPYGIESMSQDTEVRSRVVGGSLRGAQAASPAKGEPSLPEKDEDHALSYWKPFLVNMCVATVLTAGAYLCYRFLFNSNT", "assay": "Inhibition of PTP1B (unknown origin) expressed in Escherichia coli using pNPP as substrate at 200 uM after 5 mins by spectrophotometry", "in_short": "(§1)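 Single-point screen: the test compound is present at 200 μM in the assay (a compound concentration, not a substrate level). The read-out is phosphatase-catalysed hydrolysis of para-nitrophenyl phosphate.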"}, "[2]": {"target": "Tyrosine-protein phosphatase non-receptor type 22 (Homo sapiens) (UniProt Q9Y2R2)", "assay": "Inhibition of LYP (unknown origin) expressed in Escherichia coli using pNPP as substrate at 200 uM after 5 mins by spectrophotometry", "in_short": "as §1"}, "[3]": {"target": "Tyrosine-protein phosphatase non-receptor type 7 (Homo sapiens) (UniProt P35236)", "assay": "Inhibition of HePTP (unknown origin) expressed in Escherichia coli using pNPP as substrate at 200 uM after 5 mins by spectrophotometry", "in_short": "as §1"}, "[4]": {"target": "Tyrosine-protein phosphatase non-receptor type 6 (Homo sapiens) (UniProt P29350)", "assay": "Inhibition of SHP1 (unknown origin) expressed in Escherichia coli using pNPP as substrate at 200 uM after 5 mins by spectrophotometry", "in_short": "as §1"}, "[5]": {"target": "Tyrosine-protein phosphatase non-receptor type 11 (Homo sapiens) (UniProt Q06124)", "assay": "Inhibition of SHP2 (unknown origin) expressed in Escherichia coli using pNPP as substrate at 200 uM after 5 mins by spectrophotometry", "in_short": "as §1"}, "[6]": {"target": "Receptor-type tyrosine-protein phosphatase F (Homo sapiens) (UniProt P10586)", "sequence (P10586 whole entry)": "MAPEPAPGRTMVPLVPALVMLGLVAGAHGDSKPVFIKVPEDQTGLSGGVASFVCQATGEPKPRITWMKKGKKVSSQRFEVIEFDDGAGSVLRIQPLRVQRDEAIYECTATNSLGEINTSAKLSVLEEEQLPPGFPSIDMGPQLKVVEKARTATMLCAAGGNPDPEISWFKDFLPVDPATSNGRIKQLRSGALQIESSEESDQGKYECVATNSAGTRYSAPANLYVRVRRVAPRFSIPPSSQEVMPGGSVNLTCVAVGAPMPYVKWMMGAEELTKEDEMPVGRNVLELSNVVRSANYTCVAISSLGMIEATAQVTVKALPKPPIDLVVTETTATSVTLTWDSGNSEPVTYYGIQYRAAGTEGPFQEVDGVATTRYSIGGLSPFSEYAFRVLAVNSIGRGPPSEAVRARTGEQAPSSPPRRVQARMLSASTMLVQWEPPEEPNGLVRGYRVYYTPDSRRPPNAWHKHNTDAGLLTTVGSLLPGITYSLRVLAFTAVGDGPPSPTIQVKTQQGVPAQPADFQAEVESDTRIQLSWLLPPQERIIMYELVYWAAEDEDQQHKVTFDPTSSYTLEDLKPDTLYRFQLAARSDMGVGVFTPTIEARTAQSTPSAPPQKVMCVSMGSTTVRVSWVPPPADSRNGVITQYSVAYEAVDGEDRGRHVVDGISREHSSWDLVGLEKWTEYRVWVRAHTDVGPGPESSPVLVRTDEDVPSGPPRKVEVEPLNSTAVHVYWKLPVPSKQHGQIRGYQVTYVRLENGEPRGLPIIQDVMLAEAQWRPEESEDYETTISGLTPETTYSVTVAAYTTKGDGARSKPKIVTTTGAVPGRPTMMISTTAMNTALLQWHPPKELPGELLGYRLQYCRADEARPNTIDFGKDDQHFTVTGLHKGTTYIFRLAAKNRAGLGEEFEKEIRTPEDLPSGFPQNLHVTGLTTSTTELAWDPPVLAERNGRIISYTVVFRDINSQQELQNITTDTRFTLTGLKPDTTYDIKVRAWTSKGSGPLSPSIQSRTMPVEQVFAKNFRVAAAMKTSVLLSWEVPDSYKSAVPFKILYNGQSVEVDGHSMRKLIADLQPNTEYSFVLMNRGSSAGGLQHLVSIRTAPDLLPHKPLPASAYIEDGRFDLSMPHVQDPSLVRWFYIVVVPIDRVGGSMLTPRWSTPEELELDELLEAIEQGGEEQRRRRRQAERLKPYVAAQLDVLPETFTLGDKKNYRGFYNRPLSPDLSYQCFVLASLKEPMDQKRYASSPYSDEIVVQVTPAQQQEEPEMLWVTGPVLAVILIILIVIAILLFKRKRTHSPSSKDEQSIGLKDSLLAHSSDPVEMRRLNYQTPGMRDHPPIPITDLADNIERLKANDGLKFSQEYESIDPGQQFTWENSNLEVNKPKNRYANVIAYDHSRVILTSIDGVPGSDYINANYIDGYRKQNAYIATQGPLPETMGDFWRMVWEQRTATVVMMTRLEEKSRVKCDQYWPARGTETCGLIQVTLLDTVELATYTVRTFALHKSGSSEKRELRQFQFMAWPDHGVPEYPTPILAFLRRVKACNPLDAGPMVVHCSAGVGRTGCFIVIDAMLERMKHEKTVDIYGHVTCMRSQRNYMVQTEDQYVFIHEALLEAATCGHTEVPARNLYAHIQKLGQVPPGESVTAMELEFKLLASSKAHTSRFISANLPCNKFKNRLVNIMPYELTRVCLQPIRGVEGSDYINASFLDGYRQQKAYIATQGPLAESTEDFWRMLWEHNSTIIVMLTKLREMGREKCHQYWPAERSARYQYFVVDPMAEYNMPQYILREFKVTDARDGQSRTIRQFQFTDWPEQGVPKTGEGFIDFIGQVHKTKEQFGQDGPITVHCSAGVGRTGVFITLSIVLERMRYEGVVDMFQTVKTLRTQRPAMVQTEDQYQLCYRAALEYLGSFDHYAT", "assay": "Inhibition of LAR (unknown origin) using pNPP as substrate at 200 uM after 5 mins by spectrophotometry", "in_short": "as §1"}, "[7]": {"target": "Receptor-type tyrosine-protein phosphatase gamma (Homo sapiens) (UniProt P23470)", "sequence (P23470 whole entry)": "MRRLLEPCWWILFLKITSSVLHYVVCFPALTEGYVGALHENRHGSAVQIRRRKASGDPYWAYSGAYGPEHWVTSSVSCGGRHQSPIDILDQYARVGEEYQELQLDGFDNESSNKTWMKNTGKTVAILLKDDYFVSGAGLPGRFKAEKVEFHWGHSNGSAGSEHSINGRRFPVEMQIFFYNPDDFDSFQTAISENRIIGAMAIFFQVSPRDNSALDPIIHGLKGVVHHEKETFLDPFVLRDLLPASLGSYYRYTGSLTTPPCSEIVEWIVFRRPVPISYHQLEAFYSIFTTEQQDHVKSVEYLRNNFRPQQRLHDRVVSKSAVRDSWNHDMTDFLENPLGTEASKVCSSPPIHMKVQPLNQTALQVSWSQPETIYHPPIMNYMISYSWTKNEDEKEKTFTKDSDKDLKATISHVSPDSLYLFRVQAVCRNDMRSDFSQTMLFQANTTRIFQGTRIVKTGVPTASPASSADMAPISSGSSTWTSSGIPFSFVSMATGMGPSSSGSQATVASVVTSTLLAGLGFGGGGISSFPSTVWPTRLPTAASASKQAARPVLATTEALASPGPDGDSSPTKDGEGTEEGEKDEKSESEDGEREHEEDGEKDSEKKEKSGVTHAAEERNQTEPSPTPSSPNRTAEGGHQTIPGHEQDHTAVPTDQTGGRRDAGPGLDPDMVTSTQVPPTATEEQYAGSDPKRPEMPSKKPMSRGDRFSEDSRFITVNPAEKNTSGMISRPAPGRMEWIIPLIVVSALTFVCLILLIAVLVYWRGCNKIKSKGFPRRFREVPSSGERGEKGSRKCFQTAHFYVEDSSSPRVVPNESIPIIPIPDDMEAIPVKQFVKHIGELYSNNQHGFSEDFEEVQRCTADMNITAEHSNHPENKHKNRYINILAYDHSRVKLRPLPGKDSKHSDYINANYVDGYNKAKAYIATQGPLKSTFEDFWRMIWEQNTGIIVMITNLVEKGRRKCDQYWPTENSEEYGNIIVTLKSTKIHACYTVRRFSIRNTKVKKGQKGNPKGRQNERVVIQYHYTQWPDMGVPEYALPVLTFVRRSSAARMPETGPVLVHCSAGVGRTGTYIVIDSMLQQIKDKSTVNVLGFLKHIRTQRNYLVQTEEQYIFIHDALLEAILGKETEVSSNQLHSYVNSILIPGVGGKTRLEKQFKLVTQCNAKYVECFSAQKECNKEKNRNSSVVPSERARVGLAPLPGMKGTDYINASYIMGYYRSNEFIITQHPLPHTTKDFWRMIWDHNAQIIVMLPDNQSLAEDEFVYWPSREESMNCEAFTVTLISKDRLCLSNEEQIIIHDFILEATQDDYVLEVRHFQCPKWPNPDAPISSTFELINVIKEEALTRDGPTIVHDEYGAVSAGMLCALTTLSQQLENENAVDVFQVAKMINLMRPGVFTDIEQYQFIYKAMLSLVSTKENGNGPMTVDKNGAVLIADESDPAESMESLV", "assay": "Inhibition of PTPgamma (unknown origin) using pNPP as substrate at 200 uM after 5 mins by spectrophotometry", "in_short": "as §1"}, "[8]": {"target": "Receptor-type tyrosine-protein phosphatase epsilon (Homo sapiens) (UniProt P23469)", "assay": "Inhibition of PTPepsilon (unknown origin) using pNPP as substrate at 200 uM after 5 mins by spectrophotometry", "in_short": "as §1"}, "[9]": {"target": "Dual specificity protein phosphatase 10 (Homo sapiens) (UniProt Q9Y6W6)", "assay": "Inhibition of MKP5 (unknown origin) using pNPP as substrate at 200 uM after 5 mins by spectrophotometry", "in_short": "as §1"}, "[10]": {"target": "Dual specificity protein phosphatase 22 (Homo sapiens) (UniProt Q9NRW4)", "sequence (Q9NRW4 whole entry)": "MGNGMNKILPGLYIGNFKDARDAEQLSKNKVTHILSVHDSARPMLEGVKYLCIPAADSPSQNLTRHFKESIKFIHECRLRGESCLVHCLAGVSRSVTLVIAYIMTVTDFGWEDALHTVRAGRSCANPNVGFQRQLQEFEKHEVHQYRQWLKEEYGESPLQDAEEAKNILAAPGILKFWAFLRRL", "assay": "Inhibition of VHX (unknown origin) expressed in Escherichia coli using pNPP as substrate at 200 uM after 5 mins by spectrophotometry", "in_short": "as §1"}, "[11]": {"target": "Dual specificity protein phosphatase CDC14A (Homo sapiens) (UniProt Q9UNH5)", "assay": "Inhibition of CDC14A (unknown origin) using pNPP as substrate at 200 uM after 5 mins by spectrophotometry", "in_short": "as §1"}, "[12]": {"target": "Low molecular weight phosphotyrosine protein phosphatase (Homo sapiens) (UniProt P24666)", "sequence (P24666 whole entry)": "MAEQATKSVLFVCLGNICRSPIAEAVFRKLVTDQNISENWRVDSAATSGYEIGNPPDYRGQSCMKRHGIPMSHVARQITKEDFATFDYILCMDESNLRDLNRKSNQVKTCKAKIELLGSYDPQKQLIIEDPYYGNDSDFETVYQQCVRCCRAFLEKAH", "assay": "Inhibition of LMWPTP (unknown origin) using pNPP as substrate at 200 uM after 5 mins by spectrophotometry", "in_short": "as §1"}, "[13]": {"target": "Serine/threonine-protein phosphatase 5 (Homo sapiens) (UniProt P53041)", "assay": "Inhibition of PP5 (unknown origin) using pNPP as substrate at 200 uM after 5 mins by spectrophotometry", "in_short": "as §1"}, "[14]": {"target": "Receptor-type tyrosine-protein phosphatase C (Homo sapiens) (UniProt P08575)", "assay": "Inhibition of CD45 (unknown origin) expressed in Escherichia coli using pNPP as substrate at 200 uM after 5 mins by spectrophotometry", "in_short": "as §1"}, "RAW264.7 [15]": {"tested_on": "RAW264.7", "assay": "Inhibition of Mycobacterium tuberculosis PTPB transfected in mouse RAW264.7 cells assessed as increase in ERK1/2 phosphorylation pre-treated for 1 hrs followed by stimulation with IFNgamma for 1 hr by Western blotting method", "type": "cell-based"}, "RAW264.7 [16]": {"tested_on": "RAW264.7", "assay": "Inhibition of Mycobacterium tuberculosis PTPB transfected in mouse RAW264.7 cells assessed as increase in p38 phosphorylation pre-treated for 1 hrs followed by stimulation with IFNgamma for 1 hr by Western blotting method", "type": "cell-based"}, "[17]": {"target": "Mitogen-activated protein kinase 1 and 3 (ERK2 and ERK1) (Mus musculus) (UniProt P63085+Q63844)", "sequence (P63085 whole entry, looked up)": "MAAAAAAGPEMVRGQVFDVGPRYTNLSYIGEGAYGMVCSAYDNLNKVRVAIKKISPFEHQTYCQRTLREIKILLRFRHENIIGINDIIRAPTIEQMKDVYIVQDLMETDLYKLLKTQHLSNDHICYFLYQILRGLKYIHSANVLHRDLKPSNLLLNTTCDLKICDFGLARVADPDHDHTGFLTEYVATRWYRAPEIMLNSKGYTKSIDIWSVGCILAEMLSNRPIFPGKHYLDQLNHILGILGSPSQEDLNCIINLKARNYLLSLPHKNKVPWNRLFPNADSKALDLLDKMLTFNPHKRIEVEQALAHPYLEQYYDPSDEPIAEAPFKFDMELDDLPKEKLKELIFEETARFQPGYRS", "sequence (Q63844 whole entry, looked up)": "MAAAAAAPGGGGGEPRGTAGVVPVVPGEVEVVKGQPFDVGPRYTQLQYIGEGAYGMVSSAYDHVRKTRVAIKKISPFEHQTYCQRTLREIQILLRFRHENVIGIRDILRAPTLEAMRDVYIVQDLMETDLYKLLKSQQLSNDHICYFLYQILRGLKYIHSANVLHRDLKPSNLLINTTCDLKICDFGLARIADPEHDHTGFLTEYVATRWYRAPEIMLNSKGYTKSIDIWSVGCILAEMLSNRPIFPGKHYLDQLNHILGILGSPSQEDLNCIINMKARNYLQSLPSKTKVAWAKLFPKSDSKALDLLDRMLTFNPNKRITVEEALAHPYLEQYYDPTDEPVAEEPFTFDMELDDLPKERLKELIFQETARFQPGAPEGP", "assay": "Effect on ERK1/2 phosphorylation in mouse RAW264.7 cells transfected with empty vector at 10 to 40 nM pre-treated for 1 hrs followed by stimulation with IFNgamma for 1 hr by Western blotting method", "type": "cell-based"}, "[18]": {"target": "MAP kinase p38 (Mus musculus) (UniProt P47811+O08911+Q9WUI1+Q9Z1B7)", "assay": "Effect on p38 phosphorylation in mouse RAW264.7 cells transfected with empty vector at 10 to 40 nM pre-treated for 1 hrs followed by stimulation with IFNgamma for 1 hr by Western blotting method", "type": "cell-based"}, "[19]": {"assay": "Reversible competitive inhibition of Mycobacterium tuberculosis PTPB expressed in Escherichia coli BL21/DE3 cells using pNPP as substrate after 5 mins by Lineweaver-Burk plot analysis"}, "[20]": {"tested_on": "Mycobacterium tuberculosis", "assay": "Selectivity ratio of IC50 for Mycobacterium tuberculosis PTPA to IC50 for Mycobacterium tuberculosis PTPB"}, "[21]": {"assay": "Selectivity ratio of IC50 for PTP1B (unknown origin) to IC50 for Mycobacterium tuberculosis PTPB"}, "[22]": {"assay": "Selectivity ratio of IC50 for TC-PTP (unknown origin) to IC50 for Mycobacterium tuberculosis PTPB", "in_short": "(§2)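 Each phosphatase in the 25-enzyme panel was tested for inhibition at 200 μM compound. The mPTPB IC50 was determined against mPTPB-catalysed hydrolysis of para-nitrophenyl phosphate. The ratio is the panel-enzyme IC50 divided by the mPTPB IC50.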"}, "[23]": {"assay": "Selectivity ratio of IC50 for LYP (unknown origin) to IC50 for Mycobacterium tuberculosis PTPB"}, "[24]": {"assay": "Selectivity ratio of IC50 for HePTP (unknown origin) to IC50 for Mycobacterium tuberculosis PTPB"}, "[25]": {"assay": "Selectivity ratio of IC50 for SHP1 (unknown origin) to IC50 for Mycobacterium tuberculosis PTPB", "in_short": "as §2"}, "[26]": {"assay": "Selectivity ratio of IC50 for SHP2 (unknown origin) to IC50 for Mycobacterium tuberculosis PTPB", "in_short": "as §2"}, "[27]": {"assay": "Selectivity ratio of IC50 for PTPbeta (unknown origin) to IC50 for Mycobacterium tuberculosis PTPB", "in_short": "as §2"}, "[28]": {"assay": "Selectivity ratio of IC50 for PTPmu (unknown origin) to IC50 for Mycobacterium tuberculosis PTPB", "in_short": "as §2"}, "[29]": {"assay": "Selectivity ratio of IC50 for PTPepsilon (unknown origin) to IC50 for Mycobacterium tuberculosis PTPB", "in_short": "as §2"}, "[30]": {"assay": "Selectivity ratio of IC50 for MKP5 (unknown origin) to IC50 for Mycobacterium tuberculosis PTPB"}, "[31]": {"assay": "Selectivity ratio of IC50 for VHR (unknown origin) to IC50 for Mycobacterium tuberculosis PTPB", "in_short": "as §2"}, "[32]": {"assay": "Selectivity ratio of IC50 for VHX (unknown origin) to IC50 for Mycobacterium tuberculosis PTPB", "in_short": "as §2"}, "[33]": {"assay": "Selectivity ratio of IC50 for Laforin (unknown origin) to IC50 for Mycobacterium tuberculosis PTPB"}, "[34]": {"assay": "Selectivity ratio of IC50 for LMWPTP (unknown origin) to IC50 for Mycobacterium tuberculosis PTPB"}, "[35]": {"assay": "Selectivity ratio of IC50 for PP5 (unknown origin) to IC50 for Mycobacterium tuberculosis PTPB"}}, "note": "Active and inactive are the calls of the source. The calls are words filed in the database; no cut-off is given here.", "data": [{"smiles": "O=C(C(c1ccccc1)S(=O)(=O)O)N1CCCC2CCCCC21", "note": "(racemic)", "values": [{"measurement": "inhibition", "setting": "[1]", "value": "inactive"}, {"measurement": "inhibition", "setting": "[2]", "value": "inactive"}, {"measurement": "inhibition", "setting": "[3]", "value": "inactive"}, {"measurement": "inhibition", "setting": "[4]", "value": "inactive"}, {"measurement": "inhibition", "setting": "[5]", "value": "inactive"}, {"measurement": "inhibition", "setting": "[6]", "value": "inactive"}, {"measurement": "inhibition", "setting": "[7]", "value": "inactive"}, {"measurement": "inhibition", "setting": "[8]", "value": "inactive"}, {"measurement": "inhibition", "setting": "[9]", "value": "inactive"}, {"measurement": "inhibition", "setting": "[10]", "value": "inactive"}, {"measurement": "inhibition", "setting": "[11]", "value": "inactive"}, {"measurement": "inhibition", "setting": "[12]", "value": "inactive"}, {"measurement": "inhibition", "setting": "[13]", "value": "inactive"}, {"measurement": "inhibition", "setting": "[14]", "value": "inactive"}, {"measurement": "inhibition", "setting": "RAW264.7 [15]", "value": "Dose-dependent effect"}, {"measurement": "inhibition", "setting": "RAW264.7 [16]", "value": "Dose-dependent effect"}, {"measurement": "Activity", "setting": "[17]", "value": "inactive"}, {"measurement": "Activity", "setting": "[18]", "value": "inactive"}, {"measurement": "Ki", "setting": "[19]", "value": 7.9, "unit": "nM"}, {"measurement": "Ratio IC50", "setting": "[20]", "value": "> 10000"}, {"measurement": "Ratio IC50", "setting": "[21]", "value": "> 10000"}, {"measurement": "Ratio IC50", "setting": "[22]", "value": "> 10000"}, {"measurement": "Ratio IC50", "setting": "[23]", "value": "> 10000"}, {"measurement": "Ratio IC50", "setting": "[24]", "value": "> 10000"}, {"measurement": "Ratio IC50", "setting": "[25]", "value": "> 10000"}, {"measurement": "Ratio IC50", "setting": "[26]", "value": "> 10000"}, {"measurement": "Ratio IC50", "setting": "[27]", "value": "> 10000"}, {"measurement": "Ratio IC50", "setting": "[28]", "value": "> 10000"}, {"measurement": "Ratio IC50", "setting": "[29]", "value": "> 10000"}, {"measurement": "Ratio IC50", "setting": "[30]", "value": "> 10000"}, {"measurement": "Ratio IC50", "setting": "[31]", "value": "> 10000"}, {"measurement": "Ratio IC50", "setting": "[32]", "value": "> 10000"}, {"measurement": "Ratio IC50", "setting": "[33]", "value": "> 10000"}, {"measurement": "Ratio IC50", "setting": "[34]", "value": "> 10000"}, {"measurement": "Ratio IC50", "setting": "[35]", "value": "> 10000"}]}]}
